Experimental data gathered from unrelated publications.
Compare with care: the assays were run in different laboratories.
Target: Serine/threonine-protein kinase MARK1 (MARK1, Homo sapiens, UniProt Q9P0L2)

SMILES	observed	mode	method	concentration	quantity	result
Cc1ccc(NC(=O)c2ccnc(C(F)(F)F)c2)cc1-c1cc(OCCO)nc(N2CCOCC2)c1	binding			1 µM	remaining binding	100%
CCCCC(=O)Nc1ccc(-c2ccc3ncn(CCC)c(=O)c3c2)cn1	binding		competition with immobilised ligand	0.5 µM	remaining binding	81%
CC#CC(=O)N1CCC[C@H]1c1nc(-c2ccc(C(=O)Nc3ccccn3)cc2)c2c(N)nccn12	enzyme activity	inhibitor		1 µM	inhibition	10%
COc1ccc2oc(-c3ccc4nc(N)oc4c3)c/c(=N\c3ccccc3NC(=O)CCN)c2c1	binding			1 µM	remaining binding	103%
C1=C/COCc2cc(ccc2OCCN2CCCC2)Nc2nccc(n2)-c2cccc(c2)COC/1	binding			0.1 µM	remaining binding	100%
CO[C@@H]1[C@H](N(C)C(=O)c2ccccc2)C[C@H]2O[C@]1(C)n1c3ccccc3c3c4c(c5c6ccccc6n2c5c31)C(=O)NC4	enzyme activity	inhibitor		1 µM	inhibition	96%
C#Cc1cc(-c2cc(Nc3nc(N[C@@H](C)c4ccc(F)cn4)ncc3Cl)n[nH]2)ccc1C=O	enzyme activity	inhibitor		0.2 µM	inhibition	8.26%
C[C@H]1CC[C@H](n2c3cnccc3c3cnc(Nc4ccc5c(n4)CCN(C(=O)CO)C5)nc32)CC1	cell-free assay			1 µM	remaining signal	66%
